Data taken from ChEMBL document CHEMBL1240374, “Selection of mutations to detect multidrug-resistant Mycobacterium tuberculosis strains in Shanghai, China” (2010).

Assays:
Format in all cases: functional
[1] = system: Mycobacterium tuberculosis; test: Antibacterial activity against drug resistant Mycobacterium tuberculosis containing phenotypic ahpC-39 mutation assessed as cumulative microbial sensitivity by phenotypic drug susceptibility testing
How it was run: (§1)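 Phenotypic DST on clinical M. tuberculosis isolates by the egg-based Löwenstein-Jensen proportion method. Species was confirmed by biochemical tests and PCR. Mutations were found by sequencing. Each mutation is reported as a number and as a percentage of the isolates screened.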

[2] = system: Mycobacterium tuberculosis; test: Antibacterial activity against drug resistant Mycobacterium tuberculosis containing phenotypic inhA-8 mutation assessed as cumulative microbial sensitivity by phenotypic drug susceptibility testing; how it was run: as §1
[3] = system: Mycobacterium tuberculosis; test: Antibacterial activity against drug resistant Mycobacterium tuberculosis containing phenotypic inhA25 mutation assessed as cumulative microbial sensitivity by phenotypic drug susceptibility testing; how it was run: as §1
[4] = system: Mycobacterium tuberculosis; test: Antibacterial activity against drug resistant Mycobacterium tuberculosis containing phenotypic katG322 mutation assessed as cumulative microbial sensitivity by phenotypic drug susceptibility testing; how it was run: as §1
[5] = system: Mycobacterium tuberculosis; test: Antibacterial activity against Mycobacterium tuberculosis containing phenotypic rpoB513,katG315,inhA-15,ahpC-10,ahpC-6 mutation assessed as microbial sensitivity by phenotypic drug susceptibility testing; how it was run: as §1
[6] = system: Mycobacterium tuberculosis; test: Antibacterial activity against drug resistant Mycobacterium tuberculosis containing phenotypic ahpC-32 mutation assessed as cumulative microbial sensitivity by phenotypic drug susceptibility testing; how it was run: as §1
[7] = system: Mycobacterium tuberculosis; test: Antibacterial activity against drug resistant Mycobacterium tuberculosis containing phenotypic ahpC-6 mutation assessed as cumulative microbial sensitivity by phenotypic drug susceptibility testing; how it was run: as §1
[8] = system: Mycobacterium tuberculosis; test: Antibacterial activity against drug resistant Mycobacterium tuberculosis containing phenotypic ahpC-15 mutation assessed as cumulative microbial sensitivity by phenotypic drug susceptibility testing; how it was run: as §1
[9] = system: Mycobacterium tuberculosis; test: Antibacterial activity against drug resistant Mycobacterium tuberculosis containing phenotypic ahpC-12 mutation assessed as cumulative microbial sensitivity by phenotypic drug susceptibility testing; how it was run: as §1
[10] = system: Mycobacterium tuberculosis; test: Antibacterial activity against drug resistant Mycobacterium tuberculosis containing phenotypic ahpC-9 mutation assessed as cumulative microbial sensitivity by phenotypic drug susceptibility testing; how it was run: as §1
[11] = system: Mycobacterium tuberculosis; test: Antibacterial activity against drug resistant Mycobacterium tuberculosis containing phenotypic ahpC-10 mutation assessed as cumulative microbial sensitivity by phenotypic drug susceptibility testing; how it was run: as §1
[12] = system: Mycobacterium tuberculosis; test: Antibacterial activity against Mycobacterium tuberculosis containing phenotypic embB306 mutation assessed as microbial sensitivity by phenotypic drug susceptibility testing; how it was run: as §1
[13] = system: Mycobacterium tuberculosis; test: Antibacterial activity against drug resistant Mycobacterium tuberculosis containing phenotypic katG299 mutation assessed as cumulative microbial sensitivity by phenotypic drug susceptibility testing; how it was run: as §1
[14] = system: Mycobacterium tuberculosis; test: Antibacterial activity against drug resistant Mycobacterium tuberculosis containing phenotypic inhA-15 mutation assessed as cumulative microbial sensitivity by phenotypic drug susceptibility testing; how it was run: as §1
[15] = system: Mycobacterium tuberculosis; test: Antibacterial activity against drug resistant Mycobacterium tuberculosis containing phenotypic katG295 mutation assessed as cumulative microbial sensitivity by phenotypic drug susceptibility testing; how it was run: as §1
[16] = system: Mycobacterium tuberculosis; test: Antibacterial activity against drug resistant Mycobacterium tuberculosis containing phenotypic katG315 mutation assessed as cumulative microbial sensitivity by phenotypic drug susceptibility testing; how it was run: as §1
[17] = system: Mycobacterium tuberculosis; test: Antibacterial activity against drug resistant Mycobacterium tuberculosis containing phenotypic rpoB531 mutation assessed as cumulative microbial sensitivity by phenotypic drug susceptibility testing; how it was run: as §1
[18] = system: Mycobacterium tuberculosis; test: Antibacterial activity against drug resistant Mycobacterium tuberculosis containing phenotypic rpoB533 mutation assessed as cumulative microbial sensitivity by phenotypic drug susceptibility testing; how it was run: as §1
[19] = system: Mycobacterium tuberculosis; test: Antibacterial activity against drug resistant Mycobacterium tuberculosis containing phenotypic rpoB515 mutation assessed as cumulative microbial sensitivity by phenotypic drug susceptibility testing; how it was run: as §1
[20] = system: Mycobacterium tuberculosis; test: Antibacterial activity against drug resistant Mycobacterium tuberculosis containing phenotypic rpoB511 mutation assessed as cumulative microbial sensitivity by phenotypic drug susceptibility testing; how it was run: as §1
[21] = system: Mycobacterium tuberculosis; test: Antibacterial activity against drug resistant Mycobacterium tuberculosis containing phenotypic rpoB534 mutation assessed as cumulative microbial sensitivity by phenotypic drug susceptibility testing; how it was run: as §1
[22] = system: Mycobacterium tuberculosis; test: Antibacterial activity against drug resistant Mycobacterium tuberculosis containing phenotypic rpoB519 mutation assessed as cumulative microbial sensitivity by phenotypic drug susceptibility testing; how it was run: as §1
[23] = system: Mycobacterium tuberculosis; test: Antibacterial activity against drug resistant Mycobacterium tuberculosis containing phenotypic rpoB513 mutation assessed as cumulative microbial sensitivity by phenotypic drug susceptibility testing; how it was run: as §1
[24] = system: Mycobacterium tuberculosis; test: Antibacterial activity against drug resistant Mycobacterium tuberculosis containing phenotypic rpoB518 mutation assessed as cumulative microbial sensitivity by phenotypic drug susceptibility testing; how it was run: as §1
[25] = system: Mycobacterium tuberculosis; test: Antibacterial activity against drug resistant Mycobacterium tuberculosis containing phenotypic rpoB516 mutation assessed as cumulative microbial sensitivity by phenotypic drug susceptibility testing; how it was run: as §1
[26] = system: Mycobacterium tuberculosis; test: Antibacterial activity against Mycobacterium tuberculosis containing phenotypic rpoB531,rpoB526,rpo533 mutation assessed as microbial sensitivity by phenotypic drug susceptibility testing; how it was run: as §1
[27] = system: Mycobacterium tuberculosis; test: Antibacterial activity against drug resistant Mycobacterium tuberculosis containing phenotypic rpoB529 mutation assessed as cumulative microbial sensitivity by phenotypic drug susceptibility testing; how it was run: as §1
[28] = system: Mycobacterium tuberculosis; test: Antibacterial activity against drug resistant Mycobacterium tuberculosis containing phenotypic rpoB526 mutation assessed as cumulative microbial sensitivity by phenotypic drug susceptibility testing; how it was run: as §1
[29] = system: Mycobacterium tuberculosis; test: Antibacterial activity against drug resistant Mycobacterium tuberculosis containing phenotypic rpoB522 mutation assessed as cumulative microbial sensitivity by phenotypic drug susceptibility testing; how it was run: as §1

For `NNC(=O)c1ccncc1` [ISONIAZID], the Activity [1] was 86.4%, the Activity [2] was 86.4% and the Activity [3] was 87.6%. For the same compound, the Activity [4] was 89.3%, the Activity [5] was 85.5% and the Activity [6] was 88%. It also gave an Activity [7] of 83.1%, an Activity [8] of 88.4% and an Activity [9] of 85.5%. It also gave an Activity [10] of 87.6%, an Activity [11] of 80.6% and an Activity [12] of 89.3%. For the same compound, the Activity [13] was 88.8%, the Activity [14] was 78.5% and the Activity [15] was 88.8%. For the same compound, the Activity [16] was 72.7%.
Work on `CO[C@H]1/C=C/O[C@@]2(C)Oc3c(C)c(O)c4c(O)c(c(/C=N/N5CCN(C)CC5)c(O)c4c3C2=O)NC(=O)/C(C)=C\C=C\[C@H](C)[C@H](O)[C@@H](C)[C@@H](O)[C@@H](C)[C@H](OC(C)=O)[C@@H]1C` [RIFAMPIN] yielded an Activity [17] of 61.2%, an Activity [18] of 90.9% and an Activity [19] of 95.9%. The Activity [20] was 94.2%, the Activity [21] was 95.9% and the Activity [22] was 96.3%. It also gave an Activity [23] of 93.8%, an Activity [12] of 93.8% and an Activity [24] of 95.9%. It also gave an Activity [25] of 87.2%, an Activity [26] of 93.8% and an Activity [27] of 95.9%. For the same compound, the Activity [28] was 79.8% and the Activity [29] was 95.9%.
